The term IC50 denotes the concentration that inhibits the measured activity by half. Read a low IC50 as greater potency.

Here are results for four molecules from ChEMBL document CHEMBL1130244, “Boron-containing polyamines as DNA targeting agents for neutron capture therapy of brain tumors: synthesis and biological evaluation” (J Med Chem, 1997).

Test [1] in a line: Actual boron concentration in media was determined by using direct current plasma atomic emission spectroscopy (DCP-AES) after 24 hr incubation.
The species named for another test is Rattus norvegicus. The experiment in a line: In vitro uptake of compound by F98 glioma cells was determined by measuring cellular boron content using direct current plasma atomic emission spectroscopy (DCP-AES) after 24 hr incubation.
A short description of test [2]: Concentration required to produce a 50% reduction in the uptake of [3H]TdR, by F98 glioma cells. Type of test: functional. The note with it: Rattus norvegicus, F98, 24 h. In a few lines:
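F98 rat glioma cells, 10 000/well, grown overnight at 37 °C in DMEM with 10% FBS, then 24 h with polyamine at 1–100 μM (0.1–10 μg/mL boron); medium replaced with compound-free medium, pulsed with 0.1 μCi [3H]TdR per well for 18–24 h, then harvested and counted. Six replicates per concentration; IC50 from cpm as % of untreated controls.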

For another test, the system named is Nucleic Acid. The experiment in a line: Binding of compound to calf thymus DNA was determined by an ethidium bromide displacement assay. Type of test: nucleic-acid assay, Bos taurus.

For the molecule `N[C@@H](Cc1ccc(B(O)O)cc1)C(=O)O`, the Cmedia in test [1] is reported as 50 ug of B/ml. Further, the Concentration in the test filed under Rattus norvegicus was 81 µg of B g-1.
As to `CCNCCCNCCCCNCCCNCC` [BIS(ETHYL)SPERMINE], the 50% inhibitory concentration (IC50) in test [2] is above 100 µM.
For `NCCCCNCCCN` [SPERMIDINE], the IC50 with Nucleic Acid was 175 µM; in test [2], above 100 µM.
For `NCCCNCCCCNCCCN` [SPERMINE], in that order: 17 µM and above 100 µM.
